Assay results: ChEMBL document CHEMBL1687785, “ampG gene of Pseudomonas aeruginosa and its role in β-lactamase expression” (2010)
Values after ≈ are worked out from the molar mass of the structure shown.

Tests used:
Format in all cases: functional
[1] = tested on: Pseudomonas aeruginosa; assay: Antimicrobial activity against ampG deficient Pseudomonas aeruginosa PAK after 16 to 20 hrs by broth microdilution method
Method in brief: (§1)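 CLSI broth microdilution in Mueller-Hinton broth, serial 2-fold antibiotic dilutions. Inoculum about 10^4 cells per well, taken from starter cultures grown to OD600 0.5. MIC was the lowest antibiotic concentration preventing growth after 16 to 20 h at 37°C. Each MIC was determined in triplicate.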

[2] = tested on: Pseudomonas aeruginosa; assay: Antimicrobial activity against ampG deficient Pseudomonas aeruginosa PAO1 harboring pUCP24 conferring resistance to gentamycin after 16 to 20 hrs by broth microdilution method; method in brief: as §1
[3] = tested on: Pseudomonas aeruginosa; assay: Antimicrobial activity against ampG, ampGh1 deficient Pseudomonas aeruginosa PAO1 after 16 to 20 hrs by broth microdilution method; method in brief: as §1
[4] = tested on: Pseudomonas aeruginosa; assay: Antimicrobial activity against ampG, ampGh1 deficient Pseudomonas aeruginosa PAK after 16 to 20 hrs by broth microdilution method; method in brief: as §1
[5] = tested on: Pseudomonas aeruginosa; assay: Antimicrobial activity against ampG deficient Pseudomonas aeruginosa PAK harboring pUCP24 conferring resistance to gentamycin after 16 to 20 hrs by broth microdilution method; method in brief: as §1
[6] = tested on: Pseudomonas aeruginosa; assay: Antimicrobial activity against ampGh1 deficient Pseudomonas aeruginosa PAK after 16 to 20 hrs by broth microdilution method; method in brief: as §1
[7] = tested on: Pseudomonas aeruginosa; assay: Antimicrobial activity against ampG deficient Pseudomonas aeruginosa PAK harboring pZY0901 conferring resistance to gentamycin after 16 to 20 hrs by broth microdilution method; method in brief: as §1
[8] = tested on: Pseudomonas aeruginosa; assay: Antimicrobial activity against ampD, ampDh2, ampDh3 and ampG deficient Pseudomonas aeruginosa PAO1 after 16 to 20 hrs by broth microdilution method; method in brief: as §1
[9] = tested on: Pseudomonas aeruginosa; assay: Antimicrobial activity against ampGh1 deficient Pseudomonas aeruginosa PAO1 after 16 to 20 hrs by broth microdilution method; method in brief: as §1
[10] = tested on: Pseudomonas aeruginosa; assay: Antimicrobial activity against Pseudomonas aeruginosa PAO1 after 16 to 20 hrs by broth microdilution method
Method in brief: (§2)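 CLSI broth microdilution: 2-fold serial antibiotic dilutions in Mueller-Hinton broth, inoculated with about 10^4 cells per 100 μl from starter cultures grown to OD600 0.5. MIC is the lowest concentration preventing growth after 16-20 h at 37°C. Triplicate.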

[11] = tested on: Pseudomonas aeruginosa; assay: Antimicrobial activity against ampG deficient Pseudomonas aeruginosa PAO1 harboring pZY0908 conferring resistance to gentamycin after 16 to 20 hrs by broth microdilution method; method in brief: as §1
[12] = tested on: Pseudomonas aeruginosa; assay: Antimicrobial activity against ampD, ampDh2, ampDh3 and ampG deficient Pseudomonas aeruginosa PAO1 harboring pZY0901 conferring resistance to gentamycin after 16 to 20 hrs by broth microdilution method; method in brief: as §1
[13] = tested on: Pseudomonas aeruginosa; assay: Antimicrobial activity against ampD, ampDh2, ampDh3 and ampG deficient Pseudomonas aeruginosa PAO1 harboring pUCP24 conferring resistance to gentamycin after 16 to 20 hrs by broth microdilution method; method in brief: as §1
[14] = tested on: Pseudomonas aeruginosa; assay: Antimicrobial activity against ampD, […], ampDh2 deficient Pseudomonas aeruginosa PAO1 after 16 to 20 hrs by broth microdilution method; method in brief: as §1
[15] = tested on: Pseudomonas aeruginosa; assay: Antimicrobial activity against Pseudomonas aeruginosa PAK after 16 to 20 hrs by broth microdilution method; method in brief: as §2
[16] = tested on: Pseudomonas aeruginosa; assay: Antimicrobial activity against ampG deficient Pseudomonas aeruginosa PAO1 after 16 to 20 hrs by broth microdilution method; method in brief: as §1
[17] = tested on: Pseudomonas aeruginosa; assay: Antimicrobial activity against ampG deficient Pseudomonas aeruginosa PAO1 harboring pZY0901 conferring resistance to gentamycin after 16 to 20 hrs by broth microdilution method; method in brief: as §1
[18] = tested on: Pseudomonas aeruginosa; assay: Antimicrobial activity against ampD, ampDh2, ampDh3 and ampGh1 deficient Pseudomonas aeruginosa PAO1 after 16 to 20 hrs by broth microdilution method; method in brief: as §1
[19] = tested on: Pseudomonas aeruginosa; assay: Antimicrobial activity against ampD, ampDh2, ampDh3 and ampG deficient Pseudomonas aeruginosa PAO1 harboring pZY0901 conferring resistance to gentamycin after 16 to 20 hrs by broth microdilution method in presence of 120 uM carbonyl cyanide m-chlorophenyl-hydrazone
Method in brief: (§3)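 CLSI broth microdilution in Mueller-Hinton broth with serial antibiotic dilutions. CCCP was added from a 10 mM DMSO stock to 120 μM final, then the bacterial culture was added as inoculum (about 10^4 cells from OD600 0.5 starter cultures). MIC was the lowest concentration preventing growth after 16 to 20 h at 37°C, run in triplicate.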

[20] = tested on: Escherichia coli; assay: Antimicrobial activity against gentamycin resistant Escherichia coli SNO301-1 harboring pEC1C carrying ampC, ampR from Enterobacter cloacae after 16 to 20 hrs by broth microdilution method
Method in brief: (§4)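 CLSI broth microdilution: serial 2-fold β-lactam dilutions in Mueller-Hinton broth, inoculum about 10^4 cells from starter cultures at OD600 0.5; MIC read as lowest concentration preventing growth after 16 to 20 h at 37°C; triplicate determinations.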

[21] = tested on: Pseudomonas aeruginosa; assay: Antimicrobial activity against Pseudomonas aeruginosa PAK after 16 to 20 hrs by broth microdilution method in presence of 120 uM carbonyl cyanide m-chlorophenyl-hydrazone
Method in brief: (§5)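 CLSI broth microdilution in Mueller-Hinton broth with CCCP added from a 10 mM DMSO stock to 120 μM final, alongside 2-fold serial antibiotic dilutions. Inoculum from starter cultures grown to OD600 0.5. MIC is the lowest concentration preventing growth after 16-20 h at 37°C. Triplicate.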

[22] = tested on: Pseudomonas aeruginosa; assay: Antimicrobial activity against ampGh1 deficient Pseudomonas aeruginosa PAO1 after 16 to 20 hrs by broth microdilution method in presence of 120 uM carbonyl cyanide m-chlorophenyl-hydrazone
Method in brief: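 Serial 2-fold dilutions of β-lactam in Mueller-Hinton broth with CCCP added from a 10 mM DMSO stock to 120 μM final; inoculum about 10^4 cells from cultures grown to OD600 0.5; MIC taken as lowest concentration preventing growth after 16 to 20 h at 37°C; triplicate.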

[23] = tested on: Pseudomonas aeruginosa; assay: Antimicrobial activity against ampG deficient Pseudomonas aeruginosa PAK harboring pZY0901 conferring resistance to gentamycin after 16 to 20 hrs by broth microdilution method in presence of 120 uM carbonyl cyanide m-chlorophenyl-hydrazone; method in brief: as §3
[24] = tested on: Pseudomonas aeruginosa; assay: Antimicrobial activity against ampG deficient Pseudomonas aeruginosa PAK harboring pUCP24 conferring resistance to gentamycin after 16 to 20 hrs by broth microdilution method in presence of 120 uM carbonyl cyanide m-chlorophenyl-hydrazone; method in brief: as §3
[25] = tested on: Pseudomonas aeruginosa; assay: Antimicrobial activity against ampG, ampGh1 deficient Pseudomonas aeruginosa PAO1 after 16 to 20 hrs by broth microdilution method in presence of 120 uM carbonyl cyanide m-chlorophenyl-hydrazone; method in brief: as §3
[26] = tested on: Pseudomonas aeruginosa; assay: Antimicrobial activity against Pseudomonas aeruginosa PAO1 after 16 to 20 hrs by broth microdilution method in presence of 120 uM carbonyl cyanide m-chlorophenyl-hydrazone; method in brief: as §5
[27] = tested on: Pseudomonas aeruginosa; assay: Antimicrobial activity against ampG deficient Pseudomonas aeruginosa PAO1 harboring pZY0901 conferring resistance to gentamycin after 16 to 20 hrs by broth microdilution method in presence of 120 uM carbonyl cyanide m-chlorophenyl-hydrazone; method in brief: as §3
[28] = tested on: Pseudomonas aeruginosa; assay: Antimicrobial activity against ampGh1 deficient Pseudomonas aeruginosa PAK after 16 to 20 hrs by broth microdilution method in presence of 120 uM carbonyl cyanide m-chlorophenyl-hydrazone; method in brief: as §3
[29] = tested on: Pseudomonas aeruginosa; assay: Antimicrobial activity against ampG, ampGh1 deficient Pseudomonas aeruginosa PAK after 16 to 20 hrs by broth microdilution method in presence of 120 uM carbonyl cyanide m-chlorophenyl-hydrazone; method in brief: as §3
[30] = tested on: Pseudomonas aeruginosa; assay: Antimicrobial activity against ampD, ampDh2, ampDh3 deficient Pseudomonas aeruginosa PAO1 after 16 to 20 hrs by broth microdilution method in presence of 120 uM carbonyl cyanide m-chlorophenyl-hydrazone; method in brief: as §3
[31] = tested on: Pseudomonas aeruginosa; assay: Antimicrobial activity against ampG deficient Pseudomonas aeruginosa PAK after 16 to 20 hrs by broth microdilution method in presence of 120 uM carbonyl cyanide m-chlorophenyl-hydrazone; method in brief: as §3
[32] = tested on: Pseudomonas aeruginosa; assay: Antimicrobial activity against ampG deficient Pseudomonas aeruginosa PAO1 after 16 to 20 hrs by broth microdilution method in presence of 120 uM carbonyl cyanide m-chlorophenyl-hydrazone; method in brief: as §3
[33] = tested on: Pseudomonas aeruginosa; assay: Antimicrobial activity against ampD, ampDh2, ampDh3 and ampG deficient Pseudomonas aeruginosa PAO1 harboring pUCP24 conferring resistance to gentamycin after 16 to 20 hrs by broth microdilution method in presence of 120 uM carbonyl cyanide m-chlorophenyl-hydrazone; method in brief: as §3
[34] = tested on: Pseudomonas aeruginosa; assay: Antimicrobial activity against ampD, ampDh2, ampDh3 and ampG deficient Pseudomonas aeruginosa PAO1 after 16 to 20 hrs by broth microdilution method in presence of 120 uM carbonyl cyanide m-chlorophenyl-hydrazone; method in brief: as §3
[35] = tested on: Escherichia coli; assay: Antimicrobial activity against kanamycin resistant Escherichia coli SNO301-1 harboring pEC1C carrying ampC, ampR from Enterobacter cloacae after 16 to 20 hrs by broth microdilution method; method in brief: as §4
[36] = tested on: Pseudomonas aeruginosa; assay: Antimicrobial activity against ampG deficient Pseudomonas aeruginosa PAO1 harboring pUCP24 conferring resistance to gentamycin after 16 to 20 hrs by broth microdilution method in presence of 120 uM carbonyl cyanide m-chlorophenyl-hydrazone; method in brief: as §3
[37] = tested on: Pseudomonas aeruginosa; assay: Antimicrobial activity against ampD, ampDh2, ampDh3 and ampGh1 deficient Pseudomonas aeruginosa PAO1 after 16 to 20 hrs by broth microdilution method in presence of 120 uM carbonyl cyanide m-chlorophenyl-hydrazone; method in brief: as §3
[38] = tested on: Escherichia coli; assay: Antimicrobial activity against tetracycline resistant Escherichia coli SNO301-1 harboring pEC1C carrying ampC, ampR from Enterobacter cloacae after 16 to 20 hrs by broth microdilution method; method in brief: as §4

Row | Structure (SMILES) | MIC [1] [µg/mL] | MIC [2] [µg/mL] | MIC [3] [µg/mL] | MIC [4] [µg/mL] | MIC [5] [µg/mL] | MIC [6] [µg/mL] | MIC [7] [µg/mL] | MIC [8] [µg/mL] | MIC [9] [µg/mL] | MIC [10] [µg/mL] | MIC [11] [µg/mL] | MIC [12] [µg/mL] | MIC [13] [µg/mL] | MIC [14] [µg/mL] | MIC [15] [µg/mL] | MIC [16] [µg/mL] | MIC [17] [µg/mL] | MIC [18] [µg/mL] | further results
1 | CC(C)(O/N=C(\C(=O)N[C@@H]1C(=O)N2C(C(=O)[O-])=C(C[n+]3ccccc3)CS[C@H]12)c1csc(N)n1)C(=O)O [CEFTAZIDIME] | 1 (≈ 1.83 µM) | 1 (≈ 1.83 µM) | 1 (≈ 1.83 µM) | 1 (≈ 1.83 µM) | 1 (≈ 1.83 µM) | 1 (≈ 1.83 µM) | 32 (≈ 58.5 µM) | 1 (≈ 1.83 µM) | 1 (≈ 1.83 µM) | 1 (≈ 1.83 µM) | 1 (≈ 1.83 µM) | 32 (≈ 58.5 µM) | 1 (≈ 1.83 µM) | 32 (≈ 58.5 µM) | 1 (≈ 1.83 µM) | 1 (≈ 1.83 µM) | 16 (≈ 29.3 µM) | 32 (≈ 58.5 µM) | –
2 | CO/N=C(\C(=O)N[C@@H]1C(=O)N2C(C(=O)O)=C(COC(C)=O)CS[C@H]12)c1csc(N)n1 [CEFOTAXIME] | 8 (≈ 17.6 µM) | 8 (≈ 17.6 µM) | 8 (≈ 17.6 µM) | 8 (≈ 17.6 µM) | 4 (≈ 8.78 µM) | 8 (≈ 17.6 µM) | 512 (≈ 1120 µM) | 4 (≈ 8.78 µM) | 16 (≈ 35.1 µM) | 16 (≈ 35.1 µM) | 8 (≈ 17.6 µM) | 512 (≈ 1120 µM) | 4 (≈ 8.78 µM) | 512 (≈ 1120 µM) | 8 (≈ 17.6 µM) | 8 (≈ 17.6 µM) | 256 (≈ 562 µM) | 256 (≈ 562 µM) | MIC [19]: 64 µg/mL; MIC [20]: 32 µg/mL (≈ 70.3 µM); MIC [21]: 8 µg/mL; MIC [22]: 8 µg/mL; MIC [23]: 256 µg/mL; MIC [24]: 4 µg/mL; MIC [25]: 4 µg/mL; MIC [26]: 8 µg/mL; MIC [27]: 128 µg/mL; MIC [28]: 8 µg/mL; MIC [29]: 4 µg/mL; MIC [30]: 64 µg/mL; MIC [31]: 4 µg/mL; MIC [32]: 4 µg/mL; MIC [33]: 4 µg/mL; MIC [34]: 4 µg/mL; MIC [35]: 64 µg/mL (≈ 141 µM); MIC [36]: 4 µg/mL; MIC [37]: 64 µg/mL; MIC [38]: < 2 µg/mL
